Data on 27 molecules can be found in ChEMBL document CHEMBL1126206, “Potential anti-AIDS naphthalenesulfonic acid derivatives. Synthesis and inhibition of HIV-1 induced cytopathogenesis and HIV-1 and HIV-2 reverse transcriptase activities” (J Med Chem, 1992).

For one series, the system named is MT4. Kind of series: Evaluated for 50% antiviral effective concentration based on inhibition of HIV-1 (HTLV-IIIB) induced cytopathogenicity in MT-4 cells. The format is functional, cell-based. The following applies: Homo sapiens. In a few lines:
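MT-4 cells were infected with HIV-1 HTLV-IIIB at MOI 0.02 and cultured with a range of compound concentrations for 4 days. Viable cells were counted by MTT.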
Background: Cytopathic effects are the visible damage that an infection or toxin causes in cultured cells.

Series [1] in a line: Evaluated for 50% cytotoxic concentration based on reduction of viability of mock-infected cells. The note with it: human, MT4 cells (mock-infected). In kind it is cell-based. In a few lines: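 Mock-infected MT-4 cells were cultured with a range of compound concentrations for 4 days, and viability was read by MTT.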
For series [2], the target named is Human immunodeficiency virus type 1 reverse transcriptase (Human immunodeficiency virus 1, UniProt Q72547). Kind of series: Inhibition of purified HIV-1 reverse transcriptase. In a few lines: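 Recombinant dimeric RT expressed in E. coli (HIV-1 p66/p51, HIV-2 p68/p55), 0.08 μg per reaction; identical conditions for both enzymes. Buffer: 50 mM Tris-HCl pH 8.0, 150 mM KCl, 5 mM MgCl2, 0.5 mM EGTA, 5 mM DTT, 0.3 mM glutathione. Template-primer poly(rA)·oligo(dT)12-18 with 20 μM TTP plus [3H]TTP. Compound in DMSO or water. Incubated 1 h at 37 °C, stopped with EGTA. Incorporation read on DE-81 filters by scintillation.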

Where only a bound is given, the exact number is not on record here.

What is called EC50 is the concentration at which the effect is half-maximal. Low readings indicate higher potency in that assay, high ones lower potency in that assay. Broadly, the CC50 is the concentration giving 50% cytotoxicity. Read a high CC50 as better tolerance by the cells. Consider `Nc1ccc2c(S(=O)(=O)O)cc(S(=O)(=O)O)c(N)c2c1O`, for which the EC50 in the series with MT4 is more than 7.7 µM. In series [1], half-maximal cytotoxicity (CC50) was put at 7.7 µM.
What is called IC50 is the concentration that inhibits the measured activity by half. `O=S(=O)(O)c1cc(NS(=O)(=O)c2ccc(-c3ccc(S(=O)(=O)Nc4cc(S(=O)(=O)O)cc5cc(S(=O)(=O)O)cc(S(=O)(=O)O)c45)cc3)cc2)c2c(S(=O)(=O)O)cc(S(=O)(=O)O)cc2c1`: the EC50 with MT4 was found to be 36 µM. Moreover, the CC50 in series [1] is more than 100 µM. Besides, the IC50 in series [2] is more than 849 µM.
The like results for `O=S(=O)(O)c1ccc(-c2ccc(S(=O)(=O)Nc3cc(S(=O)(=O)O)cc4cc(S(=O)(=O)O)cc(S(=O)(=O)O)c34)cc2)cc1` were, in that order, more than 100 µM, more than 100 µM and more than 1000 µM.
Taken in the same sequence, the figures for `CCCCCCCCCCCCCCCC(=O)Nc1cc(S(=O)(=O)O)cc2cc(S(=O)(=O)O)cc(S(=O)(=O)O)c12` were more than 42 µM, 42 µM and 55 µM.
The like results for `CC(=O)Nc1cc(S(=O)(=O)O)cc2cc(S(=O)(=O)O)cc(S(=O)(=O)O)c12` were, in that order, more than 100 µM, more than 100 µM and more than 1000 µM.
In the series on MT4, `CC(=O)Nc1cc(S(=O)(=O)O)cc2cc(S(=O)(=O)O)cc(OC(C)=O)c12` had an EC50 of more than 500 µM. Besides, in series [1], the CC50 is more than 500 µM. This molecule had an IC50 in series [2] of more than 1000 µM.
In the series with MT4, `O=C(O)CCCC(=O)Nc1cc(S(=O)(=O)O)cc2cc(S(=O)(=O)O)cc(O)c12` gave an EC50 of more than 500 µM. The molecule further registered a CC50 in series [1] of more than 500 µM. For the same molecule, the IC50 in series [2] is more than 1000 µM.
Regarding `COc1cc(S(=O)(=O)O)cc2cc(S(=O)(=O)[O-])cc([N+](C)(C)C)c12`, the EC50 in the series on MT4 is more than 500 µM. The molecule further returned a CC50 in series [1] of more than 500 µM. The molecule also gave an IC50 in series [2] of more than 1000 µM.
As to `COc1cc(S(=O)(=O)O)cc2cc(S(=O)(=O)O)cc(N(C)C)c12`, in the series on MT4, the EC50 is more than 500 µM. The CC50 in series [1] is more than 500 µM. This molecule gave an IC50 in series [2] of more than 1000 µM.
In the series with MT4, `O=C(O)CCCCCCCCC(=O)Nc1cc(S(=O)(=O)O)cc2cc(S(=O)(=O)O)cc(O)c12` showed an EC50 of 134 µM. In series [1], this molecule showed a CC50 of more than 500 µM. In series [2], this molecule returned an IC50 of 135 µM.
For `Nc1cc(S(=O)(=O)O)cc2cc(S(=O)(=O)O)cc(S(=O)(=O)O)c12`, the EC50 with MT4 is more than 100 µM. In addition, in series [1], the CC50 is more than 100 µM. In series [2], this molecule displayed an IC50 of more than 1000 µM.
In the series with MT4, `O=C(CCCCCCCCCCC(=O)Nc1cc(S(=O)(=O)O)cc2cc(S(=O)(=O)O)cc(S(=O)(=O)O)c12)Nc1cc(S(=O)(=O)O)cc2cc(S(=O)(=O)O)cc(S(=O)(=O)O)c12` gave an EC50 of more than 51 µM. This molecule showed a CC50 in series [1] of more than 100 µM. The IC50 in series [2] came to 136 µM.
Taken in the same sequence, the figures for `Nc1c(S(=O)(=O)O)cc2cc(S(=O)(=O)O)cc(O)c2c1O` were more than 12 µM, 12 µM and 162 µM.
The like results for `CC(=O)Oc1cc(S(=O)(=O)O)cc2cc(S(=O)(=O)O)cc(OC(C)=O)c12` were, in that order, more than 461 µM, 461 µM and more than 1000 µM.
As to `CC(=O)Oc1cc(S(=O)(=O)O)cc2cc(S(=O)(=O)O)c(N=Nc3ccccc3)c(OC(C)=O)c12`, in the series on MT4, the 50% effective concentration (EC50) is more than 500 µM. For the same molecule, the CC50 in series [1] was more than 500 µM. The same molecule gave an IC50 in series [2] of more than 1000 µM.
In the series with MT4, `O=C(O)c1cc(NS(=O)(=O)c2ccc(-c3ccc(S(=O)(=O)Nc4cc(C(=O)O)c(O)c(S(=O)(=O)O)c4)cc3)cc2)cc(S(=O)(=O)O)c1O` registered a 50% effective concentration (EC50) of 52.5 µM. Also, in series [1], the CC50 is 247 µM. In series [2], this molecule had an IC50 of 427 µM.
In the series with MT4, `CCCCCCCCCCCCCCCC(=O)Nc1cc(S(=O)(=O)O)cc2cc(S(=O)(=O)O)cc(O)c12` registered an EC50 of 37 µM. This molecule had a CC50 in series [1] of 250 µM.
`CCCCCCCCCCCCCCCC(=O)Oc1cc(S(=O)(=O)O)cc2cc(S(=O)(=O)O)cc(OC(=O)CCCCCCCCCCCCCCC)c12` had a concentration giving a half-maximal response (EC50) with MT4 of more than 15 µM. In addition, half-maximal cytotoxicity in series [1] (CC50) was put at 15 µM.
Molecule `O=C(Nc1cc(S(=O)(=O)O)cc2cc(S(=O)(=O)O)cc(O)c12)c1ccccc1` registered an EC50 in the series with MT4 of 358 µM. The same molecule yielded a CC50 in series [1] of more than 500 µM. For the same molecule, inhibition in series [2] was half-maximal at 464 µM (IC50).
For the molecule `CC(=O)Nc1cc(S(=O)(=O)O)cc2cc(S(=O)(=O)O)cc(O)c12`, the EC50 with MT4 was determined as 53 µM. In addition, the CC50 in series [1] came out at 402 µM. Also, in series [2], the IC50 amounted to 243 µM.
The like results for `Nc1ccc2cc(S(=O)(=O)O)cc(S(=O)(=O)O)c2c1` were, in that order, more than 500 µM, more than 500 µM and more than 1000 µM.
With `O=S(=O)(O)c1cc(S(=O)(=O)O)c2cc(NS(=O)(=O)c3ccc(-c4ccc(S(=O)(=O)Nc5ccc6cc(S(=O)(=O)O)cc(S(=O)(=O)O)c6c5)cc4)cc3)ccc2c1`, in the series on MT4, it took 29.5 µM to reach a half-maximal effect (EC50). In series [1], this molecule came in with a half-maximal cytotoxic concentration (CC50) of more than 500 µM. The IC50 in series [2] is 125 µM.
In the series on MT4, `O=C(CCCCCCCCC(=O)Nc1cc(S(=O)(=O)O)cc2cc(S(=O)(=O)O)cc(O)c12)Nc1cc(S(=O)(=O)O)cc2cc(S(=O)(=O)O)cc(O)c12` showed an EC50 of 9.7 µM. In addition, the midpoint of cytotoxicity in series [1], the CC50, lay at 288 µM. The same molecule gave an IC50 in series [2] of 52 µM.
The like results for `Nc1cc(S(=O)(=O)O)cc2cc(S(=O)(=O)O)cc(O)c12` were, in that order, more than 529 µM, 529 µM and more than 1000 µM.
Regarding `Nc1cc(S(=O)(=O)O)c2ccccc2c1N`, the EC50 in the series on MT4 is more than 189 µM. This molecule displayed a CC50 in series [1] of 189 µM. This molecule came in with an IC50 in series [2] of 50 µM.
Take `O=S(=O)(O)c1cc(O)c2c(O)cc(S(=O)(=O)O)cc2c1` [CHROMOTROPATE]: the EC50 with MT4 was more than 1180 µM. The molecule also had a CC50 in series [1] of 1180 µM.
The like results for `Cc1ccc(C(=O)Nc2ccc(S(=O)(=O)O)c3cc(S(=O)(=O)O)cc(S(=O)(=O)O)c23)cc1NC(=O)c1cccc(NC(=O)Nc2cccc(C(=O)Nc3cc(C(=O)Nc4ccc(S(=O)(=O)O)c5cc(S(=O)(=O)O)cc(S(=O)(=O)O)c45)ccc3C)c2)c1` [SURAMIN] were, in that order, 8.2 µM and 250 µM.
